Source: ChEMBL document CHEMBL4261600 (Eur J Med Chem, 2018)
The source made the active and inactive calls.

Columns and labels:
[1] = tested on: Tyrosine-protein kinase ABL1 (Homo sapiens), P00519 [T315I]; assay: Binding affinity to human non-phosphorylated ABL1 T315I mutant (S229 to K512 residues) expressed in mammalian expression system assessed as remaining unbound target protein level at 1000 nM by Kinomescan method relative to control
How it was run: (§1)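 KINOMEscan competition-binding profiling across the panel of 468 kinases and mutants, with inhibitor tested at 1 μM. Binding is expressed as percent of control, with DMSO as the reference control.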

[2] = target: Serine/threonine-protein kinase TAO3 (Homo sapiens) (UniProt Q9H2K8); assay: Binding affinity to wild-type human partial length TAOK3 (M1 to T316 residues) expressed in mammalian expression system assessed as remaining unbound target protein level at 1000 nM by Kinomescan method relative to control
[3] = target: Ribosomal protein S6 kinase alpha-2 (Homo sapiens) (UniProt Q15349); assay: Binding affinity to wild-type human partial length N-terminal RSK3 kinase domain 1 (M1 to Q385 residues) expressed in bacterial expression system assessed as remaining unbound target protein level at 1000 nM by Kinomescan method relative to control
[4] = target: Mitogen-activated protein kinase kinase kinase 19 (Homo sapiens) (UniProt Q56UN5); assay: Binding affinity to wild-type human partial length YSK4 (T1019 to H1328 residues) expressed in mammalian expression system assessed as remaining unbound target protein level at 1000 nM by Kinomescan method relative to control
[5] = tested on: ALK tyrosine kinase receptor (Homo sapiens), Q9UM73 [C1156Y]; assay: Binding affinity to wild-type human partial length ALK C1156Y mutant (I1088 to E1409 residues) expressed in mammalian expression system assessed as remaining unbound target protein level at 1000 nM by Kinomescan method relative to control
How it was run: (§2)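 Profiled in a KINOMEscan binding panel with the inhibitor at a single concentration of 1 μM. Binding to each kinase was read out as percent of control, relative to a DMSO control. Strong binders were defined as those with a percent control value below 1.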

[6] = target: Mitogen-activated protein kinase kinase kinase 14 (Homo sapiens) (UniProt Q99558); assay: Binding affinity to wild-type human partial length NIK (L318 to P947 residues) expressed in mammalian expression system assessed as remaining unbound target protein level at 1000 nM by Kinomescan method relative to control
[7] = target: Serine/threonine-protein kinase WNK4 (Homo sapiens) (UniProt Q96J92); assay: Binding affinity to wild-type human partial length WNK4 (A31 to D461 residues) expressed in mammalian expression system assessed as remaining unbound target protein level at 1000 nM by Kinomescan method relative to control
[8] = target: Serine/threonine-protein kinase TAO2 (Homo sapiens) (UniProt Q9UL54); assay: Binding affinity to wild-type human partial length TAOK2 (M1 to A320 residues) expressed in mammalian expression system assessed as remaining unbound target protein level at 1000 nM by Kinomescan method relative to control
[9] = target: Casein kinase I isoform alpha (Homo sapiens) (UniProt P48729); assay: Binding affinity to wild-type human partial length CSNK1A1 (M1 to L450 residues) expressed in mammalian expression system assessed as remaining unbound target protein level at 1000 nM by Kinomescan method relative to control
How it was run: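 KINOMEscan competition binding profile across a panel of 468 kinases and mutants, with the inhibitor tested at a single concentration of 1 μM. Binding is reported as percent of control, meaning signal relative to a DMSO control.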

[10] = target: Cyclin-dependent kinase 4 (Homo sapiens) (UniProt P11802); assay: Binding affinity to wild-type human full length CDK4 (M1 to E303 residues) expressed in mammalian expression system assessed as remaining unbound target protein level at 1000 nM by Kinomescan method relative to control
How it was run: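 KINOMEscan competitive binding profile at 1 μM inhibitor. Remaining target binding reported as percent of DMSO control.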

CDK9/Cyclin K = CDK9/Cyclin K (Homo sapiens, UniProt P50750); assay: Inhibition of CDK9/Cyclin K (unknown origin) using PDKtide as substrate incubated at 37 degreeC for 1 hr followed by incubation at room temperature for 5 mins by ADP-Glo reagent based luminescence assay; format: protein-complex assay
[11] = target: Serine/threonine-protein kinase 10 (Homo sapiens) (UniProt O94804); assay: Binding affinity to wild-type human partial length LOK (E16 to V314 residues) expressed in bacterial expression system assessed as remaining unbound target protein level at 1000 nM by Kinomescan method relative to control
[12] = target: Serine/threonine-protein kinase MAK (Homo sapiens) (UniProt P20794); assay: Binding affinity to wild-type human partial length MAK (M1 to P314 residues) expressed in bacterial expression system assessed as remaining unbound target protein level at 1000 nM by Kinomescan method relative to control
[13] = tested on: Receptor-type tyrosine-protein kinase FLT3 (Homo sapiens), P36888 [N841I]; assay: Binding affinity to human partial length FLT3 N841I mutant (V592 to Y969 residues) expressed in bacterial expression system assessed as remaining unbound target protein level at 1000 nM by Kinomescan method relative to control; how it was run: as §1
Mus musculus = assay: Toxicity in nu/nu mouse xenografted with MV4-11 cells assessed as effect on body weight at 10 to 30 mg/kg, po administered via gavage for 21 days measured every day during compound dosing; format: organism-based; conditions: in vivo, 504 h
[14] = target: MAP kinase-activated protein kinase 5 (Homo sapiens) (UniProt Q8IW41); assay: Binding affinity to wild-type human partial length MAPKAPK5 (M1 to D322 residues) expressed in mammalian expression system assessed as remaining unbound target protein level at 1000 nM by Kinomescan method relative to control
How it was run: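 KINOMEscan binding panel of 468 kinases/mutants. Inhibitor was tested at a single concentration of 1 μM. Binding is reported as percent of control, defined relative to a DMSO control.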

[15] = target: Calcium/calmodulin-dependent protein kinase type 1B (Homo sapiens) (UniProt Q6P2M8); assay: Binding affinity to wild-type human partial length CAMK1B (W9 to A311 residues) expressed in mammalian expression system assessed as remaining unbound target protein level at 1000 nM by Kinomescan method relative to control; how it was run: as §2
[16] = target: Cyclin-dependent kinase 7 (Homo sapiens) (UniProt P50613); assay: Inhibition of CDK7 in human MV4-11 cells assessed as decrease in RNA polymerase 2 phosphorylation at Ser 5 residues up to 3 uM after 2 hrs by immunoblotting analysis; format: cell-based
[17] = target: Serine/threonine-protein kinase MRCK alpha (Homo sapiens) (UniProt Q5VT25); assay: Binding affinity to wild-type human partial length MRCKA (L57 to V418 residues) expressed in bacterial expression system assessed as remaining unbound target protein level at 1000 nM by Kinomescan method relative to control
[18] = tested on: Epidermal growth factor receptor (Homo sapiens), P00533 [T790M]; assay: Binding affinity to human partial length EGFR T790M mutant (R669 to G1022 residues) expressed in mammalian expression system assessed as remaining unbound target protein level at 1000 nM by Kinomescan method relative to control; how it was run: as §1
[19] = target: SRSF protein kinase 3 (Homo sapiens) (UniProt Q9UPE1); assay: Binding affinity to wild-type human partial length SRPK3 (P41 to P567 residues) expressed in bacterial expression system assessed as remaining unbound target protein level at 1000 nM by Kinomescan method relative to control

Chain of ALK tyrosine kinase receptor (Homo sapiens), Q9UM73 [C1156Y] (Q9UM73 whole entry C1156Y, looked up, the tested form may be a part): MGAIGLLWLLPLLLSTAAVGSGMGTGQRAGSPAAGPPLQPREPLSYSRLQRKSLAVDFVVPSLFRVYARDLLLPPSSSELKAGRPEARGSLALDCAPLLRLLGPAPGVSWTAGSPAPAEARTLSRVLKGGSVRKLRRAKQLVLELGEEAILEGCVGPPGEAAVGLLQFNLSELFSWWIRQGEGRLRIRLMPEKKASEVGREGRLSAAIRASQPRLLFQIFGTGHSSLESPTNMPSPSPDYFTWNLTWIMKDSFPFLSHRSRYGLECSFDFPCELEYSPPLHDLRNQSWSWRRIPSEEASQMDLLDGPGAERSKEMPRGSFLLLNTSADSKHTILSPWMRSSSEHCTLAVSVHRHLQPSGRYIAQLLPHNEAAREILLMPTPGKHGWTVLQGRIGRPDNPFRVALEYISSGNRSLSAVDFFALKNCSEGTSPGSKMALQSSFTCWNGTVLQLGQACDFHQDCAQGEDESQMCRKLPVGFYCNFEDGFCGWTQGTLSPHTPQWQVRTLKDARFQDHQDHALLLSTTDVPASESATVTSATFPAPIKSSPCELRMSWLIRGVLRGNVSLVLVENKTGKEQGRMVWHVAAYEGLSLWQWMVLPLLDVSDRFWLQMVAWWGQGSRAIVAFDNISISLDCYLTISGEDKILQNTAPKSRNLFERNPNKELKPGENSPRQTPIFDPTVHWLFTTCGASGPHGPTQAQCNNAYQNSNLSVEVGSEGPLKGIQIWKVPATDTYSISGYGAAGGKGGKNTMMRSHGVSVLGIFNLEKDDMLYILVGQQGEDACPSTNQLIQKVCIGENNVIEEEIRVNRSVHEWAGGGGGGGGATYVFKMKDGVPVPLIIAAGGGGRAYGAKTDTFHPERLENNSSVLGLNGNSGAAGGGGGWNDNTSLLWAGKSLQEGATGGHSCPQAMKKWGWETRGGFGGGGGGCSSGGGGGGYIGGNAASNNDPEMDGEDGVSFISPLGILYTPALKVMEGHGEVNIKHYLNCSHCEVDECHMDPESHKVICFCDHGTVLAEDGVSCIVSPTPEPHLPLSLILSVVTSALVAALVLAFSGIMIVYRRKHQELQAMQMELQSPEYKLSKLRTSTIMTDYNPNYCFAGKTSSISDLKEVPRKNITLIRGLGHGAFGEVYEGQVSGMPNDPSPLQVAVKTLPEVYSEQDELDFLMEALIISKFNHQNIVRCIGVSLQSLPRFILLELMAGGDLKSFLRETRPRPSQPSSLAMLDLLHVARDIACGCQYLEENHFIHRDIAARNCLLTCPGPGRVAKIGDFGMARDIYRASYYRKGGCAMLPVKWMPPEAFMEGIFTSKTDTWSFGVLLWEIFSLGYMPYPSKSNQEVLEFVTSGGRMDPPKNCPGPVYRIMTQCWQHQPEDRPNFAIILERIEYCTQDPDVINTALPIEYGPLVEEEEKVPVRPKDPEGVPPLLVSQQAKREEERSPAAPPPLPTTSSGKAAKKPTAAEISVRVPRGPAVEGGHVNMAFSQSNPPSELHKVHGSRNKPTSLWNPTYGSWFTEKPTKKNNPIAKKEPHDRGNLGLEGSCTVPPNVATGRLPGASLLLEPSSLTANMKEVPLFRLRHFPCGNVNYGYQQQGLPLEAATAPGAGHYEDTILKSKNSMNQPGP
Chain of Cyclin-dependent kinase 7 (Homo sapiens) (P50613 whole entry, the tested form may be a part): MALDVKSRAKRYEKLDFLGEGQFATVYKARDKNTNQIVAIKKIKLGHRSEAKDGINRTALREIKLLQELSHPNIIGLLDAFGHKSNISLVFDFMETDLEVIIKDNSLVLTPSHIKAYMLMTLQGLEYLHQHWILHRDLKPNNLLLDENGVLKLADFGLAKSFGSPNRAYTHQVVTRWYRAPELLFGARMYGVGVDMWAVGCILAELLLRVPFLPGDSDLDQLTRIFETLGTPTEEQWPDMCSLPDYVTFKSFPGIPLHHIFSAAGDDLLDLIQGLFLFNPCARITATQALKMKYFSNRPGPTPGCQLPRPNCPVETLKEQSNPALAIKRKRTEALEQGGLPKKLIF
Chain of Ribosomal protein S6 kinase alpha-2 (Homo sapiens) (Q15349 whole entry, the tested form may be a part): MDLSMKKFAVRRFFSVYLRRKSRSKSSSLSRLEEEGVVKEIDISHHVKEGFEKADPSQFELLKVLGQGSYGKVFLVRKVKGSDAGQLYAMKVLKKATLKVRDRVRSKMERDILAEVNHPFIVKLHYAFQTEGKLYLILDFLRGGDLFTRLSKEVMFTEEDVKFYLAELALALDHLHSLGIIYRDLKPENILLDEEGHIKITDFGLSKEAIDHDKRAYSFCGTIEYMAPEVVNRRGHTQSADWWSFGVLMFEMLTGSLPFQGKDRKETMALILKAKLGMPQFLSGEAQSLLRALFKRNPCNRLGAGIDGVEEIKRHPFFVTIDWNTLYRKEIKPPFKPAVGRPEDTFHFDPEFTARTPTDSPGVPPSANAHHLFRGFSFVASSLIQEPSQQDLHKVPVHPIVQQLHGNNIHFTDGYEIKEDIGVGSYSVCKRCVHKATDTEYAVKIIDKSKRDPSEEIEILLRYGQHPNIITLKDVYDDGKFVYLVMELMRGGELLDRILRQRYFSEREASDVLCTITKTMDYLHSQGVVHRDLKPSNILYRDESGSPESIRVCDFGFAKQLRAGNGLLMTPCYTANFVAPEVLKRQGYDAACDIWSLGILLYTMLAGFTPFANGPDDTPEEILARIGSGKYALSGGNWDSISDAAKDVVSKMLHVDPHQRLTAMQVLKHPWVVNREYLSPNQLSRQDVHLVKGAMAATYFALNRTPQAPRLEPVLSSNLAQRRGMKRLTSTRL
Chain of Serine/threonine-protein kinase MRCK alpha (Homo sapiens) (Q5VT25 whole entry, the tested form may be a part): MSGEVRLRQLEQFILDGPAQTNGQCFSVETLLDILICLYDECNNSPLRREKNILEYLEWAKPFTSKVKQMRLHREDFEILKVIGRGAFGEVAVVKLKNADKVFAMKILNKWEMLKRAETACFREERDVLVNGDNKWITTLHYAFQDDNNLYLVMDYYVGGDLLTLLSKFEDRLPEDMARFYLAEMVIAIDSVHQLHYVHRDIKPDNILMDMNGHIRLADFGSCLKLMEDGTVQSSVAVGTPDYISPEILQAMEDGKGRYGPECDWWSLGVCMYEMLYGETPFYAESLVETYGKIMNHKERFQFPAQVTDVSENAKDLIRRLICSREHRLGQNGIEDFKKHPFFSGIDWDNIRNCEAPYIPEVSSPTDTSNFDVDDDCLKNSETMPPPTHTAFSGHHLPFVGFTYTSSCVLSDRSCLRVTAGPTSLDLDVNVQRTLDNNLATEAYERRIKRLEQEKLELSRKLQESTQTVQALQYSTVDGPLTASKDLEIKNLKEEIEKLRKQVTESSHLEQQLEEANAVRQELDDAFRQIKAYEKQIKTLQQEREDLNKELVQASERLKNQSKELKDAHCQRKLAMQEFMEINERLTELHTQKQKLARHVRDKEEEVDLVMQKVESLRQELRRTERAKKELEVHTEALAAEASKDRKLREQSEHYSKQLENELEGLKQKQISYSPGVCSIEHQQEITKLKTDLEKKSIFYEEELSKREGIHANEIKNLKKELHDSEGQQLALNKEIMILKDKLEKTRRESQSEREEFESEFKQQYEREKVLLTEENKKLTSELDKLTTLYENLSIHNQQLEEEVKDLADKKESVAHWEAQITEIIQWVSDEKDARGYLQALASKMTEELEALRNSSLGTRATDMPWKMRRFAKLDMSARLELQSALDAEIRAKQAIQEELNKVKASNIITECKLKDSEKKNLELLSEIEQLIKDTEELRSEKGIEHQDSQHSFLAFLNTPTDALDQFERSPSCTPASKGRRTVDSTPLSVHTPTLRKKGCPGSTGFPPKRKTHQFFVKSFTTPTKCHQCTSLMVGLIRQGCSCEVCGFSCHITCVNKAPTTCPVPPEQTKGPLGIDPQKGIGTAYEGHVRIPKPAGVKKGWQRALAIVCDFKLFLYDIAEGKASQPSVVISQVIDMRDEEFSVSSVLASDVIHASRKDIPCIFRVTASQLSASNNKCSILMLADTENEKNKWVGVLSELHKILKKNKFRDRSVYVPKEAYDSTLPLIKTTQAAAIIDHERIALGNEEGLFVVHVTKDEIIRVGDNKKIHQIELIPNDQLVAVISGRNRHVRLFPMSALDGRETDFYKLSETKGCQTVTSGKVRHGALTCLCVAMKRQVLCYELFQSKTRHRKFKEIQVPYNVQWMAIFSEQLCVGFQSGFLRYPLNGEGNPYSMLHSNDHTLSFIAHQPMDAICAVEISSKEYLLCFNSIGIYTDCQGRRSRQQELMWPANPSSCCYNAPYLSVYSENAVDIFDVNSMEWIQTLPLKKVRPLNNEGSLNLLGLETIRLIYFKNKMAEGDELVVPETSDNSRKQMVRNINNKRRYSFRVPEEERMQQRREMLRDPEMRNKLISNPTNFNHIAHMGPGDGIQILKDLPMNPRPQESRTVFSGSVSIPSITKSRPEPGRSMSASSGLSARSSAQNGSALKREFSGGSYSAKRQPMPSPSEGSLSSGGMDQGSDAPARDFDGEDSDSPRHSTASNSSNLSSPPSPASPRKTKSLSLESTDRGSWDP
Chain of Casein kinase I isoform alpha (Homo sapiens) (P48729 2-337 limits assumed): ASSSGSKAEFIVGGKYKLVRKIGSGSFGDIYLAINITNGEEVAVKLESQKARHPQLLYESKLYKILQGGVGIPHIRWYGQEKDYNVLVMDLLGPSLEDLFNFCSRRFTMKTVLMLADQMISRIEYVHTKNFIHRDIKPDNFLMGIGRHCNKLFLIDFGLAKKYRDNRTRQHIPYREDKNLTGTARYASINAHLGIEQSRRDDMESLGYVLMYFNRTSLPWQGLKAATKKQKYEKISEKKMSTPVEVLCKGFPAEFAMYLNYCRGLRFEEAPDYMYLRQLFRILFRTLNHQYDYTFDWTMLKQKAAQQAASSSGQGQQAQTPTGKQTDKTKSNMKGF
Chain of Cyclin-dependent kinase 4 (Homo sapiens) (P11802 whole entry, the tested form may be a part): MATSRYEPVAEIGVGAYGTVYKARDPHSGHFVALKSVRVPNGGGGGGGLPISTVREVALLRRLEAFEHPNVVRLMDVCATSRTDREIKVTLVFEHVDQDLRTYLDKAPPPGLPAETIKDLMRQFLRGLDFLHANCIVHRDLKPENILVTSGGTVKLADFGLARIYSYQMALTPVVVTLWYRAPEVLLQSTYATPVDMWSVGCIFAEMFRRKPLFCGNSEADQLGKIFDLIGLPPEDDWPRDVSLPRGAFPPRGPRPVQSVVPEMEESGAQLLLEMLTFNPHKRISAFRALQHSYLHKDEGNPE

## COCCN[C@H]1CC[C@H](Nc2cc(-c3csc(NCC4(C#N)CCOCC4)n3)c(Cl)cn2)CC1
[1]
  Activity: 100%
[2]
  Activity: 15%
[3]
  Activity: 90%
[4]
  Activity: 72%
[5]
  Activity: 86%
[6]
  Activity: 100%
[7]
  Activity: 100%
[8]
  Activity: 60%
[9]
  Activity: 99%
[10]
  Activity: 93%
CDK9/Cyclin K
  IC50: 6 nM
[11]
  Activity: 100%
[12]
  Activity: 100%
[13]
  Activity: 83%
Mus musculus
  Activity: Non-Toxic
[14]
  Activity: 93%
[15]
  Activity: 97%
[16]
  inhibition: inactive
[17]
  Activity: 83%
[18]
  Activity: 100%
[19]
  Activity: 98%
